ChEMBL document CHEMBL4251685, “Microthecaline A, a Quinoline Serrulatane Alkaloid from the Roots of the Australian Desert Plant Eremophila microtheca” (J Nat Prod, 2018)
Activity calls are given as the source filed them. The rule behind the calls is not given here.

What was measured:
Plasmodium falciparum [1] = test: Antimalarial activity against chloroquine-resistant Plasmodium falciparum Dd2 after 72 hrs by DAPI staining based fluorescence assay; format: functional, organism-based; conditions: Dd2, 72 h
[2] = Selectivity index, ratio of IC50 for HEK293 cells to IC50 for chloroquine-sensitive Plasmodium falciparum 3D7; format: toxicity; conditions: human; read-out: Ratio IC50
[3] = Selectivity index, ratio of IC50 for HEK293 cells to IC50 for chloroquine-resistant Plasmodium falciparum Dd2; format: toxicity; conditions: human; read-out: Ratio IC50
HEK293 = test: Cytotoxicity against HEK293 cells assessed as inhibition of cell growth at 10 uM after 72 hrs by alamar blue assay; format: cell-based; conditions: human, hek293, 72 h
Plasmodium falciparum [4] = test: Antimalarial activity against chloroquine-sensitive Plasmodium falciparum 3D7 after 72 hrs by DAPI staining based fluorescence assay; format: functional, organism-based; conditions: 3D7, 72 h
[5] = Cytotoxicity against HEK293 cells assessed as inhibition of cell growth at 80 uM after 72 hrs by alamar blue assay relative to control; format: cell-based; conditions: human, read-out: GI
Method in brief: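 HEK293 human embryonic kidney cells; the reported value is the average percent inhibition measured at 80 μM.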

Plasmodium falciparum [6] = test: Antimalarial activity against chloroquine-resistant Plasmodium falciparum Dd2 at 10 uM after 72 hrs by DAPI staining based fluorescence assay; format: functional, organism-based
Plasmodium falciparum [7] = test: Antimalarial activity against chloroquine-sensitive Plasmodium falciparum 3D7 at 10 uM after 72 hrs by DAPI staining based fluorescence assay; format: functional, organism-based

SMILES | IC50 (Plasmodium falciparum [1]) [µM] | selectivity ratio [2] | selectivity ratio [3] | also measured
C[C@H]1[C@H](OC(=O)CCC(=O)O)O[C@@H]2O[C@@]3(C)CC[C@H]4[C@H](C)CC[C@@H]1[C@@]24OO3 [ARTESUNATE] | 0.001 | 11600 | 10000 | 
CCN(CC)CCCC(C)Nc1ccnc2cc(Cl)ccc12 (stereo not drawn) [CHLOROQUINE] |  |  |  | growth inhibition (GI) (HEK293): Not Active
CC(C)=CCCc1cnc2c(C)cc(O)c3c2c1CC[C@H]3C | 17.2 | 5.2 | 2.3 | IC50 (Plasmodium falciparum [4]): 7.7 µM; inhibition at 72 h, 80 µM [5]: 62%
COc1cc(C)c2ncc(CCC=C(C)C)c3c2c1[C@H](C)CC3 |  |  |  | Activity (Plasmodium falciparum [6]): inactive; Activity (Plasmodium falciparum [7]): inactive
COc1ccc(C[C@H](N)C(=O)N[C@H]2[C@@H](O)[C@H](n3cnc4c(N(C)C)ncnc43)O[C@@H]2CO)cc1 [PUROMYCIN] |  | 9 | 10.5 | 
